Results collected from several papers.
Protocols differ between the studies behind these lines. pIC50, pKd, pKi: −log10 of the molar value.
Maoa: Amine oxidase [flavin-containing] A (Maoa, Mus musculus, UniProt Q64133)
EPHX2: Bifunctional epoxide hydrolase 2 (EPHX2, Homo sapiens, UniProt P34913)
DDB1: DNA damage-binding protein 1 (DDB1, Homo sapiens, UniProt Q16531)

| SMILES | target | assay | conditions | endpoint | result |
| --- | --- | --- | --- | --- | --- |
| Cc1ccc(F)c(CNS(=O)(=O)c2cccc3cccnc23)c1 | Maoa | enzyme activity, inhibitor, fluorescence |  | pIC50 | 5.56 |
| CC[C@H](C)[C@@H]1NC(=O)[C@H](CC(=O)O)NC(=O)[C@H]([C@@H](C)O)NC(=O)[C@@H]2CSSC[C@@H]3NC(=O)[C@H](CC(C)C)NC(=O)[C@H](CC(N)=O)NC(=O)[C@H](CC(C)C)NC(=O)[C@H](CCCNC(=N)N)NC(=O)[C@H](Cc4ccc(O)cc4)NC(=O)[C@H](CCCCN)NC(=O)[C@H](CCSC)NC(=O)[C@H](CO)NC(=O)[C@H]([C@@H](C)O)NC(=O)[C@H](CCCNC(=N)N)NC(=O)[C@H](CSSC[C@H](NC(=O)[C@H]([C@@H](C)O)NC(=O)[C@H](CCCCN)NC(=O)[C@H](CCCNC(=N)N)NC3=O)C(=O)NCC(=O)N[C@@H](CO)C(=O)N[C@H](C(=O)O)CSSC[C@H](NC(=O)[C@@H](NC(=O)[C@@H](N)CCCNC(=N)N)[C@@H](C)O)C(=O)N[C@@H](CCCCN)C(=O)N[C@@H](CC(=O)O)C(=O)N[C@@H](CC(C)C)C(=O)N[C@@H]([C@@H](C)CC)C(=O)N3CCC[C@H]3C(=O)N[C@@H](C(C)C)C(=O)N[C@@H](CO)C(=O)N[C@@H](CCC(=O)O)C(=O)N2)NC(=O)[C@H](CCCNC(=N)N)NC1=O | Potassium voltage-gated channel subfamily A member 2 (KCNA2, Homo sapiens, UniProt P16389) | ion current, inhibitor, two-electrode voltage clamp | oocytes | pKi | 8.60 |
| CNC(=O)c1ccc(-c2cnn3ccc(C(=O)N(C)c4ccc(Cl)c(C(=O)O)c4)cc23)cc1 | Tyrosine-protein kinase JAK2 (JAK2, Homo sapiens, UniProt O60674) | enzyme activity, inhibitor |  | pIC50 | < 4.52 |
| C#CCN(C)CCCOc1ccc(Cl)cc1Cl | Maoa | enzyme activity, inhibitor, fluorescence |  | pIC50 | 7.35 |
| C[S+]([O-])CCCN=C=S (stereo not shown) | EPHX2 | enzyme activity, inhibitor, fluorescence |  | pIC50 | 4.69 |
| O=C(C=Cc1ccccc1)Nc1cc(-c2ccnc(N3CCC(O)CC3)c2)ccn1 | Estrogen receptor beta (ESR2, Homo sapiens, UniProt Q92731) | binding, SPR |  | pKd | 5.79 |
| CC[C@H](C)[C@H](NC(=O)[C@H](CO)NC(=O)[C@H](CCC(N)=O)NC(=O)CNC(=O)[C@H](CC(C)C)NC(=O)[C@H](CO)NC(=O)[C@H](CO)NC(=O)[C@H](CCCCN)NC(=O)[C@H](Cc1ccc(O)cc1)NC(=O)[C@@H](NC(=O)[C@H](Cc1ccc(O)cc1)NC(=O)[C@H](Cc1c[nH]cn1)NC(=O)[C@H](CC(C)C)NC(=O)[C@@H](NC(=O)[C@H](CO)NC(=O)[C@@H](NC(=O)[C@H](CCC(N)=O)NC(=O)CN)[C@@H](C)O)[C@@H](C)CC)[C@@H](C)CC)C(=O)N[C@@H](Cc1c[nH]cn1)C(=O)N[C@@H](C)C(=O)N[C@@H](CCC(N)=O)C(=O)N[C@@H](CC(C)C)C(=O)N[C@@H](CCCNC(=N)N)C(=O)N[C@@H](CCC(N)=O)C(=O)N[C@@H](CS)C(=O)N[C@@H](CC(C)C)C(=O)NCC(=O)NCC(=O)NCC(=O)NCC(=O)O | DDB1 | cell-free assay, FP | pH 7.5 | pIC50 | 6.06 |
| S=C=NCCc1ccccc1 | EPHX2 | enzyme activity, inhibitor, fluorescence |  | pIC50 | 5.12 |
| COC(=O)c1cc(N(C)C(=O)c2ccn3ncc(-c4ccc(C(=O)O)cc4)c3c2)ccc1Cl | Proto-oncogene tyrosine-protein kinase receptor Ret (RET, Homo sapiens, UniProt P07949) | enzyme activity, inhibitor |  | pIC50 | < 4.52 |
| CC[C@H](C)[C@H](NC(=O)[C@H](CCCCN)NC(=O)[C@@H](NC(=O)[C@H](CCCNC(=N)N)NC(=O)[C@H](CCC(=O)O)NC(=O)[C@H](CC(C)C)NC(=O)[C@H](CCC(N)=O)NC(=O)[C@H](CCCCN)NC(=O)[C@H](CC(C)C)NC(=O)[C@@H](NC(=O)[C@H](Cc1c[nH]cn1)NC(=O)[C@H](CCC(=O)O)NC(=O)[C@@H](N)CCCNC(=N)N)C(C)C)C(C)C)C(=O)N[C@@H](CO)C(=O)NCC(=O)N[C@@H](CCC(N)=O)C(=O)N[C@@H](CC(C)C)C(=O)N[C@@H](CO)C(=O)N1CCC[C@H]1C(=O)N[C@@H](CCCNC(=N)N)C(=O)N[C@@H](CC(C)C)C(=O)N[C@@H](Cc1ccccc1)C(=O)N[C@@H](CCCNC(=N)N)C(=O)N[C@@H](CCCCN)C(=O)N[C@@H](CC(C)C)C(=O)N1CCC[C@H]1C(=O)N1CCC[C@H]1C(=O)N[C@@H](CCCNC(=N)N)C(=O)N[C@H](C(=O)N[C@@H](CS)C(=O)N[C@H](C(=O)N[C@@H](CO)C(=O)O)C(C)C)C(C)C | DDB1 | cell-free assay, FP | pH 7.5 | pIC50 | 7.24 |
